Rows were chosen to be rich in hits. Some 1.5% of all compounds tested hit in one or more screens of this group.
EBI2 antag = EBI2 receptor antagonists, beta-arrestin recruitment, primary screen, cell-based, luminescence, 7a,25-OHC stimulation, uHTS. G-protein coupled receptor 183 (Homo sapiens), P32249. 7a,25-OHC stimulated. inhibition, % at 5 µM. 0.81% of 360,000 active; in the data active = inhibition above about 38%;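 also: enzyme fragment complementation signal reports receptor beta-arrestin coupling in cells; 0% = agonist plus DMSO wells and 100% = wells without agonist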
CXCR6 inh = CXCR6 receptor inhibitors, primary screen, cell-based, beta-arrestin, luminescence, CHO-K1 PathHunter, 1536-well; inhibition, % at 20 µM; 0.36% of 360,000 active; AID 602244, 2012; in the data active = inhibition above about 34%, passing the limit was not always enough;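 also: antagonist mode with CXCL16 agonist at 10 nM final; 0% = 10 nM CXCL16 with DMSO and 100% = unstimulated wells without agonist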
Target sequence (O00574 whole entry, looked up): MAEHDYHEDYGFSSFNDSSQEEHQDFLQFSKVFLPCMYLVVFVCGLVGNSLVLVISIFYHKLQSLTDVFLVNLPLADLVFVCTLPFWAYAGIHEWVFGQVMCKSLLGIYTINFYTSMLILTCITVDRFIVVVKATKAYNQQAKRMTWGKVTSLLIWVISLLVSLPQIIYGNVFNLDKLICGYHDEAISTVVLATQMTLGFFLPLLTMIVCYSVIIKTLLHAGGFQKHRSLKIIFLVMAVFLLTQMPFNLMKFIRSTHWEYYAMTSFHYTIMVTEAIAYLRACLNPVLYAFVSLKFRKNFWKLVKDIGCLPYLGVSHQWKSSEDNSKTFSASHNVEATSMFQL
APJ agonist = agonists of human apelin receptor APJ, primary screen, CHO-K1 cells, PathHunter beta-arrestin, luminescence | 0% DMSO wells, 100% apelin | activation, % at 20 µM | 0.11% of 330,000 active | AID 2520, 2010;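 active = activation more than six SD over the plate average, tested at 20 µM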;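 also: 0% = DMSO alone and 100% = apelin-13 at 10 nM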
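Material: CHO-K1 APJ beta-arrestin complementation cell line; Input: cell density 1000 per well; Incubation: compound stimulation 90 min at 25 °C, detection 60 min; Signal: luminescence from split beta-galactosidase complementation, Galacton Star/Emerald II substrate; Controls: DMSO-only wells as negative, 10 nM Apelin-13 as positive control.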
APJ antagonist = antagonists of human apelin receptor APJ, primary screen, CHO-K1 cells, beta-arrestin complementation, luminescence | inhibition, % at 20 µM | AID 2521, 2010 | 0.32% of 330,000 active | P35414;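 active = inhibition above about 40% at 20 µM, limit read from the data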;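 also: cells challenged with 10 nM apelin-13 agonist together with compound; plate controls were apelin-13 plus DMSO wells for no effect and DMSO wells lacking apelin-13 for full effect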
CCR6 antag = CCR6 receptor antagonists, primary screen, cell-based, CHO-K1, luminescence, beta-arrestin, uHTS. C-C chemokine receptor type 6 (Homo sapiens), P51684. CHO-K1 CCR6 PathHunter beta-arrestin, CCL20-stimulated. inhibition, % at 20 µM. 0.49% of 340,000 active;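 active = compounds whose inhibition of the agonist-driven luminescence signal at 20 µM reaches about 50%, limit read from the data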;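 also: cells stimulated with CCL20 at 14 nM final; plate controls were DMSO with CCL20 for no effect and DMSO without agonist for full effect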
CXCR6 antag conf = CXCR6 receptor antagonists, confirmation, cell-based, single concentration, beta-arrestin, luminescence; inhibition, % at 20 µM; CHO-K1 CXCR6 PathHunter beta-arrestin; 65% of 700 active; shares compounds with CXCR6 inh;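 active = mean inhibition over four retests above 40%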;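 also: receptor stimulated with 10 nM CXCL16 agonist; beta-galactosidase fragment complementation upon beta-arrestin recruitment to receptor; plate controls were CXCL16 plus DMSO for no effect and DMSO without CXCL16 for full effect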
* = called active by the depositor; nt = not tested or not shown.

SMILES | EBI2 antag | CXCR6 inh | APJ agonist | APJ antagonist | CCR6 antag | CXCR6 antag conf
COC(=O)C1C(=O)N(S(=O)(=O)c2ccc([N+](=O)[O-])cc2)c2ccccc21 (stereo unspecified) | -0.4 | nt | nt | nt | nt | nt
Cc1ccc2c(Cl)cc(Cl)c(O)c2n1 | 30.3 | 49.1* | nt | nt | 96.5* | 69.9*
CC(Oc1cccc(Cl)c1)C(=O)Nc1nc(-c2ccccn2)cs1 (stereo unspecified) | -1.2 | 70.1* | -11.0 | 29.6 | 87.5* | 78.3*
CCOC(=O)C1(Cc2ccc(Cl)cc2)CCN(Cc2ccon2)CC1 | -11.8 | 69.5* | -0.8 | 19.3 | 3.8 | 4.7
N#CC1c2ccccc2C=CN1C(=O)N(c1ccccc1)c1ccccc1 (stereo unspecified) | 1.5 | 6.3 | nt | nt | 11.0 | nt
Nc1nccc(SCc2ccccc2)n1 | -2.7 | 1.5 | nt | nt | 7.6 | nt
CC1=NN(c2ccc(C(=O)O)cc2)C(=O)/C1=C/c1ccc(-c2ccccc2F)o1 | 40.9 | 6.8 | 7.7 | 17.3 | nt | nt
CCOC1CCCc2oc(-c3ccc(OC)cc3)c(C(=O)NCCCCO)c21 (stereo unspecified) | -0.8 | -1.5 | nt | nt | nt | nt
C[C@@H](NC(=O)c1[nH]cnc1C(=O)Nc1ccccc1F)c1ccccc1 | -27.7 | 42.3* | nt | nt | nt | 26.3
CC(C)N(C)c1ncnc2c1ncn2[C@H]1CN(Cc2ccncc2)C[C@@H](CO)O1 | 9.9 | 2.5 | nt | nt | nt | nt
Oc1cccc(-c2ccc3nccn3c2)c1 | 0.1 | -2.1 | nt | nt | nt | nt
CC1(C(=O)NS(=O)(=O)c2ccc(C#N)cc2)CCN1C(=O)CC1CCCCC1 (stereo unspecified) | -6.8 | 10.7 | nt | nt | nt | nt
Cc1ccc(/C(O)=C/C(=O)C(=O)NC23CC4CC(CC(C4)C2)C3)cc1 | -3.8 | 53.4* | -16.0 | 28.4 | 69.9* | 38.5
Cc1cc(O)c(-c2cc(O)c(C)cc2O)cc1O | 26.9 | 64.5* | 10.2 | 0.0 | nt | 80.2*
CC(Oc1ccccc1)C(=O)Nc1nc(-c2ccccn2)cs1 (stereo unspecified) | -7.3 | 37.5* | -5.4 | -2.6 | nt | 64.0*
CCCc1cc(=O)oc2cc(OC(=O)CN3C(=O)NC4(CCCC4)C3=O)ccc12 | 27.8 | 46.4* | -9.7 | 7.8 | 66.7* | 40.0
COc1cccc(OC)c1C(=O)Nc1ccc2nc(C)c(C)nc2c1 | -12.6 | 65.2* | -0.1 | -2.4 | 3.4 | -1.8
COc1cccc(/C=C2/CCC(CN(C)C)C2=O)c1 (stereo unspecified) | 23.4 | 71.2* | nt | nt | 91.8* | 53.7*
CSc1ccc(CN2CCC2(C)C(=O)Nc2cccc(NS(C)(=O)=O)c2)cc1 (stereo unspecified) | 3.5 | 7.8 | nt | nt | nt | nt
C/C(=C\C(=O)c1ccccc1)NNC(=O)c1ccc(Cl)cc1 | 1.8 | 46.0* | -5.1 | 26.9 | 55.5* | 6.0
Nc1nc(N)c2c(ccc3c2ccn3Cc2cccc([N+](=O)[O-])c2)n1 | -45.4 | 61.9* | nt | nt | nt | 68.3*
CCN(CC)CC(C)(C)C(=O)/C=C/c1ccc(/C=C/C(=O)C(C)(C)CN(CC)CC)cc1 | 78.4* | 97.9* | nt | nt | 112.9* | 95.4*
CCC(=O)N1CCCC(C)(C(=O)Nc2nccc3cccnc23)C1 (stereo unspecified) | -6.7 | -0.1 | nt | nt | nt | nt
Cn1c(C(=O)N2CCN(c3ccccn3)CC2)cc2ccccc21 | 32.5 | 4.0 | -2.0 | -7.2 | -1.1 | nt
O=[N+]([O-])c1cc([N+](=O)[O-])c2nonc2c1Nc1ccccc1O | 12.9 | 14.2 | -2.5 | 2.3 | 36.4 | nt
O=C1C=C(c2ccc(O)cc2)C[C@@H](c2ccc(Cl)cc2)C1 | 15.2 | -10.0 | -3.1 | -5.9 | 21.1 | nt
CCCC(C)Sc1nc2c([nH]1)c(=S)n(C)c(=O)n2C (stereo unspecified) | 1.6 | 42.0* | nt | nt | 40.1 | 15.8
O=C(NN=Cc1cc([N+](=O)[O-])ccc1O)c1cccc2ccccc12 | 8.8 | 14.8 | nt | nt | 49.2 | nt
CCCC/C=C1/CCC(CN(C)C)C1=O (stereo unspecified) | -1.5 | 34.1* | nt | nt | 51.8* | 48.2*
CCN(CCn1cccn1)C(=O)c1cccc(OC2CCN(S(C)(=O)=O)CC2)c1 | -4.0 | 5.6 | -1.3 | 13.5 | 0.2 | nt
